An excerpt weighted towards active compounds, which were near 1.7% of everything screened.
eIF4H FP inh: human eIF4H binding inhibitors, primary screen, translation initiation inhibitor project, biochemical, uHTS, fluorescence polarization | eIF4H fluorescence polarization binding assay | actives 0.94% (n = 290,000) | AID 2012, 2009 | inhibition, % at 35 µM | Eukaryotic translation initiation factor 4H (Homo sapiens), Q15056;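 note: calls also rest on retests at 20 µM and on dose response follow-up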
MT1-MMP act inh: blockers of MT1-MMP proenzyme processing, primary screen, HT1080 RFP-PRO-GFP cells, GFP/RFP fluorescence. GFP/RFP ratio fluorescence, overnight; percent of plate control window, DMSO zero. actives 0.061% (n = 360,000). AID 651647, 2012. Matrix metalloproteinase-14 (Homo sapiens), P50281. GFP/RFP ratio change, % at 20 µM;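 active = GFP/RFP ratio change of at least 30% with cell ATP level not reduced by more than half and red fluorescence within 50% of control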
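Assay system: HT1080 RFP-PRO-GFP cells. Benchmarks: DMSO vehicle wells and RFP-L50D-GFP reporter cell wells. Times: overnight cell settling, then overnight compound exposure, 37 °C, 5% CO2. Compound: 20 µM single dose, 1% DMSO. Read-out basis: GFP/RFP fluorescence ratio.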
SKN-1 block: suppressors of acrylamide-induced Pgst-4::GFP reporter in worms, primary screen, SKN-1 inhibitor project, whole organism, uHTS, GFP/RFP fluorescence ratio, strain VP596; C. elegans VP596 Pgst-4::GFP/RFP ratio, 24 h; AID 624304, 2012; inhibition, % at 21.8 µM; actives 0.49% (n = 360,000);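 active = interference check ratio from 0.5 to 1.5 plus GFP to RFP signal ratio inhibition reaching or exceeding a fixed threshold, cut at about 30% in these data, passing the limit was not always enough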
MLLE-PAM2 inh: inhibitors of PABP1 MLLE–PAM2 peptide binding, primary screen, biochemical, fluorescence polarization, FITC-PAM2, GST-MLLE | Polyadenylate-binding protein 1 (Homo sapiens), P11940 | AID 588489, 2011 | inhibition, % at 20 µM | actives 0.36% (n = 360,000); in the data active = inhibition above about 35%, passing the limit was not always enough;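 note: plate controls were DMSO wells with GST-MLLE for no effect and wells lacking GST-MLLE protein for full effect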
PABP polyA inh: PABP poly(A) RNA binding inhibitors, primary screen, biochemical, fluorescence polarization, uHTS; inhibition, % at 35 µM; actives 1% (n = 290,000);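 note: calls also rest on retests at 20 µM and on dose response follow-up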
An asterisk follows results filed as active; ? = inconclusive; nt = no result given; + = active, no number. Unless noted, the rule behind the calls is not given here.

SMILES	eIF4H FP inh	MT1-MMP act inh	SKN-1 block	MLLE-PAM2 inh	PABP polyA inh
COc1ccc2c(c1)Cc1sc(NC(C)=O)nc1-2	-1	-2	-32	37*	6
NC(=O)NOCc1c(Cl)cccc1Cl	1	-2	5	4	4
O=C1CS/C(=N\N=C\c2ccco2)N1c1ccccc1	85*	-1	-9	-24	32*
CCOc1ccc(S(=O)(=O)Nc2cc(SCC(=O)O)c(O)c3ccccc23)cc1	-5	-10	-9	34	12
CCc1ccc(S(=O)(=O)Nc2cc(SCC(=O)O)c(O)c3ccccc23)cc1	7	-8	-5	37	16
Cc1ccccc1CCN(C(=O)c1csnn1)C(C(=O)NC1CCCC1)c1ccco1 (stereo not given)	-8	-7	11	1	-2
CC(=O)Nc1cccc(NC(=O)c2cc(-c3ccccn3)nc3ccc(Cl)cc23)c1	52	-1	14	-3	26*
CN(C)S(=O)(=O)c1ccc(Cl)c(NC(=O)COC(=O)CCC2CCCCC2)c1	nt	3	-2	1	nt
COc1ccc(CCC(C)N(C)Cc2ccccc2)cc1 (stereo not given)	-1	3	-12	-2	3
CC(/C=C/c1ccco1)=N\NC(=O)CNc1cccc(C)c1	95*	0	-4	0	2.2*
CCOc1ccccc1NC(=S)NNS(=O)(=O)c1c(C)cc(C)cc1C	0	3	-12	41*	13
Oc1c(C(c2ccccn2)N2CCC(Cc3ccccc3)CC2)cc(Cl)c2cccnc12 (stereo not given)	19	nt	nt	nt	-15
CC(C)CN1CCNC(=O)C1CC(=O)NCCCN1CCCc2ccccc21 (stereo not given)	16	3	0	11	52*
O=C(O)c1cc(O)c2c(c1)[C@H]([C@H]1c3cc(C(=O)O)cc(O)c3C(=O)c3c(O[C@@H]4O[C@H](CO)[C@@H](O)[C@H](O)[C@H]4O)cccc31)c1cccc(OC3O[C@H](CO)[C@@H](O)[C@H](O)[C@H]3O)c1C2=O (stereo not given in full)	nt	9	4	52*	nt
Cc1ccc(S(=O)(=O)N2CCOCC2)cc1NC(=O)COC(=O)/C=C/c1ccc(F)cc1	nt	-1	-9	5	nt
Cc1nc(CSc2nsc(/C=C/N(C)C)c2C#N)cs1	?	-46	-8	-59	11
C/C(=N\N=C1\NC(=O)C(CC(=O)Nc2ccc(Cl)cc2)S1)c1ccco1 (stereo not given)	50	3	-4	10	56*
Cc1ccsc1/C=C1/CN(C)Cc2c1nc1ccccc1c2C(=O)O	27	-6	3	9	29
Cc1cccc(S(=O)(=O)C(C#N)c2nc3ccccc3nc2N2CC(C)OC(C)C2)c1 (stereo not given)	95	-15	-11	9	107
Cc1cc(C)n(CCc2nc(-c3ccco3)cs2)n1	51*	-3	5	11	35*
Cc1ccc(CNC(=O)C2CCN(c3nnc(N4CCCC4=O)s3)CC2)cc1	-10	5	6	-6	6
COCc1cc(C)c(C#N)c(=S)[nH]1	-7	-6	21	37*	4
CSc1nc2oc3c(c2c2nncn12)CC(C)(C)SC3	32	-6	-15	45*	25
C[C@]12C[C@H](O)[C@H]3[C@@H](CCC4=CC(=O)CC[C@@]43C)[C@@H]1CC[C@@H]2C(=O)CO	5.2*	5	1	1	118
C/C(CC(=O)N1CCN(C=O)CC1)=N\NC(=O)c1cc2ccccc2cc1O	102*	-14	-8	20	+
SMILES	eIF4H FP inh	MT1-MMP act inh	SKN-1 block	MLLE-PAM2 inh	PABP polyA inh
CCN(CC)CCCNc1cc(C(F)(F)F)c(C#N)c2nc3ccccc3n12	76	-31	13	24	25*
O=C(O)CSc1cc(NS(=O)(=O)c2cccc([N+](=O)[O-])c2)c2ccccc2c1O	-6	-21	7	43*	16
COC(=O)Oc1ccc(/C=N/NC(=O)CN(c2ccccc2Br)S(C)(=O)=O)cc1OC	nt	1	7	1	nt
O=C(N/N=C/c1ccc([N+](=O)[O-])o1)C(=O)Nc1ccc(C(=O)O)cc1	83*	-2	-3	5	62*
NC(=O)c1ccsc1NC(=O)CSc1nc2ccccc2c(=O)n1CCCO	1	-1	3	51*	8
Cc1ccc(S(=O)(=O)N(C)CC(=O)N2CCN(Cc3ccccc3)CC2)cc1	9	0	9	4	-1
CCNC(=S)NNC(=O)c1cc(-c2cccc(OCC)c2)nc2ccccc12	18	6	6	10	9
CCC(CC)c1nnc(NC(=O)CS(=O)(=O)Cc2ccccc2)s1	nt	1	-6	19	nt
CCOC1=C/C(=C/c2c(N)n3nc(S(=O)(=O)CC)sc3nc2=O)C=CC1=O	3	-96	0	-104	-1
COc1ccc(C2(c3ccc(OC)cc3)NC(=O)NC2=O)cc1	-3	-1	-8	2	2
COc1ccc2cc(C(=O)NCc3ccco3)c(=O)oc2c1	-4	10	-6	-10	2
CCOC(=O)c1c(-c2ccccc2)csc1NC(=O)CSc1nncs1	-4	2	10	-2	80*
O=CN/C=C/c1cc(O)ccc1O	94*	-1	3	33	91*
Cc1ccc(CNC(=O)CNC(=O)[C@@H]2Cc3ccccc3CN2)cc1	-2	2	3	0	2
c1ccc(-c2nc(CSc3nnc(-c4cccs4)o3)cs2)cc1	nt	-8	29*	-90	nt
COc1ccc(C(C(=O)NC(C)(C)C)N(C(=O)CNC(=O)c2cccs2)c2cccnc2)cc1OC (stereo not given)	7	1	-2	-4	-4
CC(OC(=O)Cn1[nH]c(=O)c2ccccc2c1=O)C(=O)NC1(C#N)CCCCC1 (stereo not given)	nt	1	-7	-11	nt
COc1ccc(C(=O)NC(=S)Nc2ccc(CN3CCOCC3)cc2)cc1	-4	5	18	20	11
Fc1ccc(-c2nnc(-c3ccc(Cl)cc3Cl)o2)cc1	-9	-4	48*	-1	-4
Oc1ccccc1C=Nc1cccc2ccccc12	12	5	10	-6	16
O=C(Nc1ccc2c(c1)CCC2)c1ncoc1-c1ccccc1F	-2	0	3	-10	-3
NC(=O)c1cc(N)ccc1N1CCCC1	-4	7	60*	11	2
CC(C(=O)O)N1C(=O)/C(=C/C=C/c2ccco2)SC1=S (stereo not given)	89*	2	9	16	87*
CCSc1nnc(-c2ccc(Cl)cc2Cl)o1	-8	-3	67*	3	-3
O=C(NCc1ccco1)c1sc(=S)n2c1[nH]c(=O)c1ccccc12	5	-4	9	45*	23
CCOc1cc(C(=O)Nc2ccncc2)cc(OCC)c1OCC	-2	3	3	-10	-3

Assay outcomes (PubChem)
